PubChem BioAssay AID624302 (The Scripps Research Institute Molecular Screening Center, 2012)
Calls of active or inactive are those of the source.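 The calls were made as follows: active = relative luminescence ratio of 1.25 or more at any tested dose; inactive = ratio below 1.25 at every dose.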

molecular target: Nuclear receptor subfamily 0 group B member 1 (Homo sapiens) (UniProt P51843); test: relief of Gal4-DAX1 luciferase repression – cell-based, luminescence, HEK293, powder samples, assay provider, dose response (AID 624302); conditions: luciferase reporter luminescence, at 100 µM, stronger effect = higher value
Procedure, shortened: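 test system = HEK293 with GAL4-DAX1 fusion and Gal4-tk-luc reporter | signal = luciferase reporter luminescence | compound dosing = 100 µM, plus three 1:2 steps starting 50 µM | controls = DMSO vehicle wells as reference | read-out basis = luminescence ratio versus DMSO wells, higher with DAX1 derepression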

Chain of Nuclear receptor subfamily 0 group B member 1 (Homo sapiens) (P51843 207-470 limits assumed): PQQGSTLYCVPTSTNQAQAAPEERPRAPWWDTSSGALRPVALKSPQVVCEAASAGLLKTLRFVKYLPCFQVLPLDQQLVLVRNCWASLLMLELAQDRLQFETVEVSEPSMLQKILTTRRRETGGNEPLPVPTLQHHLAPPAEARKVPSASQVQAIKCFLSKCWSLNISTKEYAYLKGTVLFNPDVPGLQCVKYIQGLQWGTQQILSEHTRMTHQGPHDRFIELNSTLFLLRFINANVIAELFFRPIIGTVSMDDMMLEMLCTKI

| SMILES | relative luminescence ratio |
| --- | --- |
| COc1ccc(OC)c(C(C)NC(=O)c2ccccc2)c1 (centres undefined) | 0.46 (inactive) |
| Cn1c(=O)n(C)c2cc(C(=O)Nc3ccc4c(c3)OCCO4)ccc21 | 2.25 |
| COc1ccc(OC)c(C(C)NC(=O)c2cccc(C)c2)c1 (centres undefined) | 0.23 (inactive) |
| COc1cccc(C(=O)NC(C)c2cc(OC)ccc2OC)c1 (centres undefined) | 0.3 (inactive) |
| O=C(Nc1ccc2c(c1)OCO2)c1ccc(C2SCC(=O)N2Cc2ccco2)cc1 (centres undefined) | 0.01 (inactive) |
| CN(C)c1cccc(C(=O)Nc2ccc3c(c2)OCCO3)c1 | 0.05 (inactive) |
| COc1ccc(OC)c(C(C)NC(=O)c2ccc(C(C)(C)C)cc2)c1 (centres undefined) | 0.1 (inactive) |
| COc1cccc(C(=O)Nc2ccc3c(c2)OCCO3)c1 | 0.02 (inactive) |
| O=C(Nc1ccc2c(c1)OCCO2)c1ccc2ccccc2c1 | 0.02 (inactive) |
| O=C(Nc1ccc2c(c1)OCO2)c1ccc(C2SCC(=O)N2Cc2ccccc2)cc1 (centres undefined) | 0.01 (inactive) |
| COc1ccc(OC)c(C(C)NC(=O)c2cccc(F)c2)c1 (centres undefined) | 0.63 (inactive) |
| COc1ccc(OC)c(C(C)NC(=O)c2ccc(F)cc2)c1 (centres undefined) | 0.33 (inactive) |
| COc1ccc(OC)c(C(C)NC(=O)c2cccc3ccccc23)c1 (centres undefined) | 0.01 (inactive) |
| COc1ccc(OC)c(C(C)NC(=O)c2ccccc2Cl)c1 (centres undefined) | 0.39 (inactive) |
| CSc1ccccc1C(=O)Nc1ccc2c(c1)OCCO2 | 0.51 (inactive) |
| Cn1c(=O)n(C)c2cc(C(=O)Nc3ccc4c(c3)OCO4)ccc21 | 1.77 |
| COc1cccc(C(=O)Nc2ccc3c(c2)OCO3)c1 | 0.16 (inactive) |
| O=C(Nc1ccc2c(c1)OCO2)c1cccs1 | 0.38 (inactive) |
| Cc1cc(C(=O)Nc2ccc3c(c2)OCO3)cs1 | 0.26 (inactive) |
| CSc1ccccc1C(=O)Nc1ccc2c(c1)OCO2 | 0.41 (inactive) |
| COc1ccc(OC)c(C(C)NC(=O)c2ccc(C)cc2)c1 (centres undefined) | 0.38 (inactive) |
| O=C(Cc1cccs1)Nc1ccc2c(c1)OCO2 | 0.62 (inactive) |
| COc1ccc(OC)c(C(C)NC(=O)c2ccc(Cl)cc2)c1 (centres undefined) | 0.3 (inactive) |
| COc1ccc(OC)c(C(C)NC(=O)c2ccc3c(c2)OCCO3)c1 (centres undefined) | 0.31 (inactive) |
| COc1ccc(OC)c(C(C)NC(=O)c2c(F)cccc2Cl)c1 (centres undefined) | 0.51 (inactive) |
| COc1ccc(OC)c(C(C)NC(=O)c2ccccc2F)c1 (centres undefined) | 0.39 (inactive) |
| Cc1occc1C(=O)Nc1ccc2c(c1)OCO2 | 0.21 (inactive) |
| O=C(Nc1ccc2c(c1)OCO2)c1ccc2ccccc2c1 | 0.02 (inactive) |
| COc1ccc(OC)c(C(C)NC(=O)c2ccccc2C)c1 (centres undefined) | 0.42 (inactive) |
